UBC13 inh = UBC13 polyubiquitin chain formation inhibitors, primary screen, biochemical, TR-FRET, uHTS; inhibition, % at 20 µM; 330,000 compounds, 0.47% hits; AID 485273, 2010; Ubiquitin-conjugating enzyme E2 N (Homo sapiens), P61088; in the data active = inhibition above about 45%, passing the limit was not always enough
Target sequence (P61088 whole entry, looked up): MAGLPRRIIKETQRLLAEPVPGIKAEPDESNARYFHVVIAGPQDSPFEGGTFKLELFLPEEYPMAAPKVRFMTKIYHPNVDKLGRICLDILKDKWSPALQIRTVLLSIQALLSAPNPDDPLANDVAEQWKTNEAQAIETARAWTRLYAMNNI
Apaf1 inhib = inhibitors of human Apaf-1 apoptosome, primary screen, biochemical, DEVD-Rh110 fluorescence, uHTS; inhibition, % at 20 µM; AID 489030, 2010; reconstituted apoptosome caspase-3 activity; 330,000 compounds, 0.71% hits; Apoptotic protease-activating factor 1 (Homo sapiens), O14727; active = inhibition of at least 40% at 20 µM;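 note: plate controls were DMSO wells for no effect and DEVD-CHO caspase inhibitor wells for full effect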
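System – cell-free apoptosome with Apaf-1, procaspase-3 and caspase-9 · Buffer or medium – pH 7.5 Hepes buffer with CHAPS, BSA, DTT · Also added – cytochrome c with DEVD-Rh110 · Times – 30 min compound preincubation, 50 min activation, room temperature · Technique – Rh110 fluorescence intensity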
PfM18AAP inh = PfM18AAP inhibitors, malaria aminopeptidase, primary screen, biochemical, QFRET, recombinant enzyme | M18 aspartyl aminopeptidase (Plasmodium falciparum 3D7) | inhibition, % at 7.35 µM | H-Glu-NHMec fluorogenic cleavage | 290,000 compounds, 1.2% hits;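 active = inhibition above the campaign mean inhibition over all tested compounds plus 3 SD, cut at about 28% in these data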;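 note: 0% = plate median of test compound wells and 100% = 2 mM ZnCl2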
PfGluPho inh = PfG6PD enzyme inhibitors, primary screen, biochemical, fluorescence intensity, uHTS; inhibition, % at 20 µM; 350,000 compounds, 0.78% hits; glucose-6-phosphate dehydrogenase-6-phosphogluconolactonase (Plasmodium falciparum 3D7); PfGluPho enzyme, NADPH resazurin-diaphorase fluorescence; AID 504690, 2011;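 active = inhibition reaching at least a set limit at 20 µM in the primary screen, cut at about 59% in these data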;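 note: 0% = DMSO wells with substrate and 100% = DMSO wells lacking glucose-6-phosphate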
EBNA-1 inh = EBNA-1 DNA-binding inhibitors, primary screen, biochemical, fluorescence polarization. inhibition, % at 14.8 µM. 300,000 compounds, 0.34% hits; in the data active = inhibition above about 28%
ZTA DNA inh = blocks Epstein-Barr virus ZTA, an EBNA-1 counter-screen | P03206 | ZTA-DNA binding, fluorescence polarization | inhibition, % at 11 µM | 320,000 compounds, 0.15% hits | AID 2234; in the data active = inhibition above about 33%
Target sequence (P03206 whole entry, looked up): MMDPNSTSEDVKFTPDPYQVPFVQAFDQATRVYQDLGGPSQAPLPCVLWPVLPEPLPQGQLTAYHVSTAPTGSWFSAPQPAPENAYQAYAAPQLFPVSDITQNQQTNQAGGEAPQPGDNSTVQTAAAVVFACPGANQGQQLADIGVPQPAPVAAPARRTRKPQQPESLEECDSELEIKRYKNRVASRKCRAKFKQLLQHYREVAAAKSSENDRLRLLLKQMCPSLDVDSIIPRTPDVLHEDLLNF
PfG6PD confirm = PfG6PD inhibitors, hit retest, confirmation, biochemical, fluorescence intensity, single concentration. recombinant PfGluPho, NADPH-diaphorase-resazurin fluorescence. 2,400 compounds, 34% hits. AID 504753, 2011. inhibition, % at 20 µM. shares compounds with PfGluPho inh;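 active = inhibition of at least 50% at 20 µM in any single replicate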;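 note: 0% = DMSO with substrate and 100% = DMSO lacking glucose-6-phosphate substrate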
Diaphorase 10uM = diaphorase inhibitors and chemical oxidizers, confirmation, counter-screen for P. falciparum G6PD inhibitor project, biochemical, fluorescence intensity, 10 µM NADPH | shares compounds with PfGluPho inh | diaphorase-coupled resazurin reduction, NADPH 10 uM | inhibition, % at 20 µM | 820 compounds, 39% hits;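 active = average inhibition reaching 50% or more with the compound at 20 µM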;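 note: resorufin red fluorescence formed as diaphorase reduces resazurin using NADPH; 0% = DMSO with enzyme and 100% = DMSO without enzyme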
Diaphorase 30uM = diaphorase inhibitors and chemical oxidizers, confirmation, counter-screen for P. falciparum G6PD inhibitor project, biochemical, fluorescence intensity, 30 µM NADPH. Diaphorase/resazurin coupled assay, resorufin fluorescence. shares compounds with PfGluPho inh. AID 504863, 2011. inhibition, % at 20 µM. 820 compounds, 29% hits;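 active = inhibition averaging 50% or more, tested at 20 µM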;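 note: 0% = DMSO with enzyme and 100% = DMSO wells lacking diaphorase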
* hit, by the source's call; · = no result shown; + = active, no number. Compounds with a hit are over-represented: about 2.9% of the library has one in this group of screens.

SMILES | UBC13 inh | Apaf1 inhib | PfM18AAP inh | PfGluPho inh | EBNA-1 inh | ZTA DNA inh | PfG6PD confirm | others
CCOC(=O)c1sc(N2C(=O)C(O)=C(C(=O)c3ccco3)C2c2cccc([N+](=O)[O-])c2)nc1C (stereo unspecified) | · | · | -6 | -16 | 15 | 4 | ·
O=S(=O)(c1cccs1)N1CCN(c2ccccc2)CC1 | 6 | 0 | -3 | -1 | 6 | 1 | ·
CCOC(=O)c1c(NC(=O)/C=C/c2ccc(C)o2)sc(C)c1C | -26 | 12 | -4 | 54 | 2 | -4 | ·
CCOC(=O)C1CCCN(S(=O)(=O)c2ccc3c4c2CC(=O)N4CC(C)S3)C1 (stereo unspecified) | -4 | 38 | -7 | 7 | 9 | 4 | ·
CCn1c2ccccc2nc2cc3c(cc21)c(Cl)c(=O)c1ccccc13 | · | · | · | 94* | · | · | 40
Cc1c2cc[n+](CCN3CCCCC3)cc2c(C)c2c1[nH]c1ccc(O)cc12 | · | · | · | 87* | · | · | 12
CNC(=S)N/N=C/c1c(C(=O)OC)cnn1-c1ccc(F)cc1F | -5 | 9 | 1 | 68* | -3 | -8 | 23
CCN(CC)c1ccc(/C=N/N(c2ccccc2)c2ccccc2)c(O)c1 | -10 | 10 | 0 | 12 | -1 | -22 | ·
Cc1cc(NC(=O)c2oc3ccccc3c2C)ccc1-n1cnnn1 | 8 | 17 | 7 | 111* | -12 | -4 | 73* | Diaphorase 10uM=72*;Diaphorase 30uM=43
O=C(NOCc1ccccc1)c1ccc([N+](=O)[O-])cc1 | 2 | -1 | · | -5 | · | 10 | ·
CSc1nc2ccc3nc(NC(=O)c4ccc(C)cc4)sc3c2s1 | 13 | 16 | -3 | 0 | -1 | -1 | ·
CCOC(=O)CN1NC2(CCCCCCC2)NC1=S | 2 | -1 | 14 | 66* | 0 | -4 | -24
Cc1ccc(OCCSc2nnc(-c3cccs3)n2C)cc1 | -5 | 8 | 1 | 12 | 0 | -12 | ·
CN1CC(=O)N(CC(=O)Nc2ccc(N(C)C)cc2)c2ccccc2C1=O | 2 | -9 | 9 | 63* | 12 | -6 | 6
COc1ccc(NC2=Nc3cccc4cccc2c34)cc1 | -13 | -8 | -2 | 75* | -5 | 4 | 23
Cc1[nH][nH]c(=O)c1C(c1ccc(O)c(Br)c1)c1c(C)[nH][nH]c1=O | -21 | 12 | 28 | -8 | -5 | 9 | ·
Cc1ccc(CNc2ccc3c(c2)OCO3)cc1 | · | · | 7 | 40 | 2 | -1 | ·
COc1ccccc1-n1c(C)nc2cc(C(=O)NCC3CCCO3)ccc21 (stereo unspecified) | -7 | -5 | 6 | 0 | 4 | -4 | ·
Nc1nc2ccc(C(=O)Nc3ccc(N4CCOCC4)cc3)cc2s1 | -1 | -23 | · | 17 | · | · | ·
COc1ccc(C)cc1N(CC(=O)N/N=C/c1ccc2c(c1)OCO2)S(C)(=O)=O | 4 | 1 | 1 | -6 | 0 | 0 | ·
COC(=O)c1c(C)[nH]c(C(=O)C(C)OC(=O)c2c(C)noc2C)c1C (stereo unspecified) | -4 | 14 | · | 9 | · | 3 | ·
O=C(Nc1ccc(Oc2cccnc2)cc1)c1cccc([N+](=O)[O-])c1 | -10 | 12 | -1 | 61* | -2 | -5 | 29
CCC(C)[C@H]1CNCCN1CCC12CC3CC(CC(C3)C1)C2 (stereo partly specified) | 20 | 13 | · | 2 | · | -10 | ·
O=C(Nc1nnc(CSCc2ccc(F)cc2)s1)c1cccc([N+](=O)[O-])c1 | -10 | 15 | 1 | 73* | 1 | 14 | 44
